Screening data as filed in PubChem.
KCNK9 inh: KCNK9 potassium channel inhibitors, primary screen, HEK293 cells, thallium flux; Potassium channel subfamily K member 9 (Homo sapiens), Q9NPC2; FluxOR thallium flux fluorescence; active compounds read low; B-score at 10 µM; 1.2% of 310,000 active;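 active = ratio B-score over 3 SD below the library mean, with starting fluorescence within 5 SD of its mean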;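 note: negative B-score means less thallium flux so channel inhibition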
Target sequence (Q9NPC2 whole entry, looked up): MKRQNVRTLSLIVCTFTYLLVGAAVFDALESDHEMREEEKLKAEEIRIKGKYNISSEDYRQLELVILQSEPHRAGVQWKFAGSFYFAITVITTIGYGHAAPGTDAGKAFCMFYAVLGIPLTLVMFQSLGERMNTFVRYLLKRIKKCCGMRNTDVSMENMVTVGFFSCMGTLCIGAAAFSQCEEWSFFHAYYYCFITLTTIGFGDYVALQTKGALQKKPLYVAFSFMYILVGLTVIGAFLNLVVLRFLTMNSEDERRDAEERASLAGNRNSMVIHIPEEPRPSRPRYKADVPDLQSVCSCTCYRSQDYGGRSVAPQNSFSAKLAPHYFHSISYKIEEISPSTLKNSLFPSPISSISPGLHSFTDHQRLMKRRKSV
KCNQ1 act: potentiators or activators of KCNQ1 channel, primary screen, cell-based, thallium flux, high-throughput; Potassium voltage-gated channel subfamily KQT member 1 (Homo sapiens), P51787; CHO-K1 KCNQ1, thallium flux FluxOR fluorescence; active compounds read high; B-score at 10 µM; 0.35% of 310,000 active; AID 2648, 2010;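 active = fluorescence ratio B-score, a plate-corrected score, at least three library SD, with initial intensity B-score within 5 SD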
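Schedule – 37 °C overnight plating, 90-min dark dye load, 20-min compound pretreatment · System – stable KCNQ1 CHO-K1 line · Probe or stimulus – thallium- and potassium-containing depolarizing buffer · Measured by – kinetic FluxOR fluorescence, 10 s baseline plus 110 s post-stimulus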
hERG rescue: hERG rescue from dofetilide block, primary screen, cell-based, CHO-hERG, FluxOR thallium flux, dofetilide IC70. 0.51% of 310,000 active. activation (rescue from dofetilide block), less the hit threshold, % at 10 µM. dofetilide IC70 present;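 active = activation above the mean of controls blocked by dofetilide plus 5 SD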;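 note: thallium influx through hERG after potassium depolarization seen as dye fluorescence rise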
KCNK3 block: human KCNK3 channel inhibitors, primary screen, CHO cells, FluxOR thallium flux, B-score; FluxOR fluorescence; active compounds read low; B-score at 10 µM; Potassium channel subfamily K member 3 (Homo sapiens), O14649; AID 602410, 2012; 0.84% of 340,000 active;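 active = B-score under library mean minus 4 SD, starting fluorescence ratio at most library mean plus 5 SD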;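 note: more negative B-score means stronger inhibition of thallium flux through KCNK3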
Target sequence (O14649 whole entry, looked up): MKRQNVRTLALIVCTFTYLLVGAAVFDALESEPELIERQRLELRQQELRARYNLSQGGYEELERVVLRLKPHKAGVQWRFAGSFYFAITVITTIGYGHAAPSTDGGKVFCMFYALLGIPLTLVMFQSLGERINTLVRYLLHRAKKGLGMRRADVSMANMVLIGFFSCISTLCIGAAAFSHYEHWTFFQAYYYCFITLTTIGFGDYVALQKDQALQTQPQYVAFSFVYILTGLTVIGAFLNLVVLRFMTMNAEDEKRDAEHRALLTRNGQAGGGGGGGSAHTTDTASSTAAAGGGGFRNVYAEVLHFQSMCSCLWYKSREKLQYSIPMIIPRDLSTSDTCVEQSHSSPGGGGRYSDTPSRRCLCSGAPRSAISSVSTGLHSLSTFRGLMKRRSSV
Kir21 block: inhibitors of mouse Kir2.1 inward-rectifier potassium channel; B-score at 10 µM; Inward rectifier potassium channel 2 (Mus musculus), P35561; AID 1672, 2009; 0.85% of 310,000 active; HEK293-Kir2.1, FluxOR thallium flux fluorescence; active compounds read low;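 active = fluorescence ratio B-score at or below minus 3 SD of library scores, with starting-brightness B-score within 2 SD, cut at about -4.2 in these data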;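 note: channel flux triggered by added potassium and thallium sulfate stimulus; B-score of peak minus minimum fluorescence over baseline after thallium stimulus; more negative B-score means stronger Kir2.1 block with less thallium influx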
KCNQ1 inh: inhibitors of human KCNQ1 channel, primary screen, cell-based, thallium flux, high-throughput; CHO-K1 KCNQ1, FluxOR thallium flux fluorescence; active compounds read high; B-score at 10 µM; 1.3% of 310,000 active; AID 2642, 2010;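 active = compounds whose thallium flux B-score, printed positive for inhibition, exceeds three library SD while starting fluorescence stays within three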;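 note: channel opened by potassium depolarization with thallium stimulus after 20 min compound exposure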
KCNQ1 inh valid: KCNQ1 potassium channel inhibitors, confirmation, cell-based, Tl flux, duplicate; shares compounds with KCNQ1 inh; KCNQ1 cell line, FluxOR thallium flux fluorescence; inhibition, % at 10 µM; 93% of 1,600 active;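 active = primary screen active, with duplicate mean exceeding buffer control mean plus 3 SD of buffer wells, cut at about 28% in these data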;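 note: 0% = buffer control ratio and 100% = XE991 inhibitor control ratio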
CHO KCNQ1 ctr: thallium flux effects in parental CHO cells, counter-screen for KCNQ1 inhibitor project, cell-based, Tl flux; AID 588366, 2011; fluorescence ratio (Tl flux) at 10 µM; 21% of 1,600 active; parental CHO-K1, FluxOR thallium flux fluorescence ratio; active compounds read low; zero means no signal rise above baseline; shares compounds with KCNQ1 inh;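 active = mean of duplicate thallium-flux fluorescence ratios in parental host cells more than 5 SD below the buffer control mean, cut at about 0.38 in these data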;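 note: ratio is peak minus minimum fluorescence divided by baseline fluorescence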
KCNQ1 ephys val: KCNQ1 channel inhibitors, confirmation, orthogonal assay, cell-based, automated electrophysiology. shares compounds with KCNQ1 inh. KCNQ1-CHO cells, automated patch clamp current. calls only at 10 µM. 20% of 490 active. AID 624120, 2012;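 active = KCNQ1 current drop exceeding 3 SD of negative control wells, seen in both duplicate runs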;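 note: steady state current during a 2 s step from -80 to +40 mV; negative values mean current inhibition and positive values mean potentiation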
KCNQ2 inh: KCNQ2 channel inhibition, selectivity assay for KCNQ1 inhibitor project, cell-based. shares compounds with KCNQ1 inh. KCNQ2 cells, FluxOR thallium flux fluorescence. inhibition, % at 10 µM. 71% of 1,600 active. AID 651746, 2012;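 active = mean percent inhibition of the KCNQ2 thallium signal more than 5 SD above the buffer-only control wells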;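 note: KCNQ2 expressed in CHO cells; 0% = buffer control wells and 100% = XE-991 inhibitor control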
KCNQ1-KCNE1 inh: KCNQ1/KCNE1 channel inhibition, selectivity assay for KCNQ1 inhibitor project, CHO-K1 cells, thallium flux, FluxOR; inhibition, % at 10 µM; FluxOR thallium flux fluorescence; shares compounds with KCNQ1 inh; AID 652147, 2013; 77% of 1,600 active;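 active = mean percent inhibition of duplicate wells above the buffer-only control mean plus 3 SD of those controls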;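 note: 0% = buffer only wells and 100% = XE-991 inhibitor control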
KCNK9 inh conf: KCNK9 potassium channel inhibitors, confirmation, HEK293 cells, thallium flux, duplicate. inhibition, % at 10 µM. AID 492992, 2010. 43% of 4,900 active. shares compounds with KCNK9 inh. FluxOR thallium flux fluorescence;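 active = thallium signal inhibited by more than 5 SD of the compound-free buffer control wells, on both duplicate plates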;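 note: 0% = assay buffer control wells without compound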
Kir21 sel: mouse Kir2.1 channel inhibition, confirmation, selectivity assay for KCNK9 modulator project, cell-based, HEK293, thallium flux; AID 492993, 2010; shares compounds with KCNK9 inh; inhibition, % at 10 µM; 4% of 4,900 active; Kir2.1 cells, FluxOR thallium flux fluorescence;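 active = thallium signal drop more than 5 SD beyond the mean of the no-compound control wells, seen in both duplicate plates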;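 note: signal is fluorescence rise after thallium addition divided by baseline fluorescence; plate controls were assay buffer only for no effect and full block by chlorpromazine control for full effect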
KCNK9 uninduced: thallium flux in non-induced HEK293 cells, confirmation, counter-screen for KCNK9 inhibitor project, cell-based, second counter screen, non-induced KCNK9-HEK293; FluxOR thallium flux; inhibition, % at 10 µM; shares compounds with KCNK9 inh; AID 492997, 2010; 40% of 4,900 active;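 active = thallium signal drop beyond 5 SD of the untreated control mean, on both duplicate plates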;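 note: plate controls were buffer only IC0 wells for no effect and SID17386958 at its maximal inhibitory level for full effect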
* = called active by the depositor; i = inactive; . = no result shown; + = active, no number. An excerpt weighted towards active compounds, which were near 3.7% of everything screened.

SMILES | KCNK9 inh | KCNQ1 act | hERG rescue | KCNK3 block | Kir21 block | KCNQ1 inh | KCNQ1 inh valid | CHO KCNQ1 ctr | KCNQ1 ephys val | KCNQ2 inh | KCNQ1-KCNE1 inh | KCNK9 inh conf | Kir21 sel | KCNK9 uninduced
N#Cc1c(NC(=O)Cn2c(=O)oc3ccccc32)oc(-c2ccccc2)c1-c1ccccc1 | -8.2* | i | -6.5 | i | -0.56 | 12* | 63.5* | 0.449 | . | i | i | i | i | i
Cc1ccc(C(=O)OCc2ccc3c(c2)OCO3)cc1S(=O)(=O)N1CCCCC1 | -13.1* | i | -8.4 | i | -0.18 | 7* | 74.5* | 0.413 | . | 84.7%* | 77.5%* | 41.0%* | i | 36.5%*
Cc1cc2n(n1)C(c1ccc3c(c1)OCO3)Nc1ccccc1-2 (stereo not drawn) | i | i | -17.0 | i | 1.47 | i | . | . | . | . | . | . | . | .
Cn1cc(CN2CCCC(CNC(=O)c3ccc4c(c3)OCO4)C2)c2ccccc21 (stereo not drawn) | i | i | -7.0 | i | -0.04 | i | . | . | . | . | . | . | . | .
Cc1cc(C(=O)Nc2ccc(Cl)cc2)c(C)n1-c1ccccc1 | i | i | -7.2 | i | -0.39 | 13* | 124.0* | 0.387 | i | 115.0%* | 98.0%* | i | i | i
O=C(CSc1nc(-c2ccc(Cl)cc2)[nH]c(=O)n1)Nc1cccc(Cl)c1 | i | i | -7.2 | i | 1.59 | 7* | 115.5* | 0.485 | i | i | i | i | i | i
CCOC(=O)c1c(-c2ccccc2)csc1NC(=S)N(CC)CC | -8.16* | i | -10.6 | i | 0.05 | 7* | 126.5* | 0.494 | i | 106.0%* | 145.0%* | 46.0%* | i | 27.5%*
Cc1cccc(NCN2C(=O)c3ccncc3C2=O)n1 | i | i | -6.0 | i | -0.41 | i | . | . | . | . | . | i | i | i
COc1cc(/C=C2\C(=N)N3N=C(S(C)(=O)=O)SC3=NC2=O)cc(OC)c1OCCOc1ccccc1C | i | i | -31.2 | i | 1.27 | i | . | . | . | . | . | i | i | i
CC(Sc1ccccc1)C(=O)N1CCN(S(=O)(=O)c2ccccc2F)CC1 (stereo not drawn) | i | i | -6.0 | i | 0.55 | i | . | . | . | . | . | . | . | .
Clc1cccc(-c2cc3nc4c(c(N5CCN(c6cnccn6)CC5)n3n2)CCCC4)c1 | -13.3* | i | -18.2 | -8.77* | 1.95 | 8* | 100.0* | 0.387 | i | 119.0%* | 162.0%* | 46.0%* | i | 36.0%*
Cc1ccc(Nc2nnc(SCC(=O)NC(Cc3c[nH]c4ccccc34)C(=O)O)s2)cc1 (stereo not drawn) | i | i | -1.0 | i | 0.1 | i | . | . | . | . | . | . | . | .
Cc1nc(NS(=O)(=O)c2ccc(Cl)s2)c2c3c(sc2n1)CCCC3 | i | i | -18.2 | i | 0.23 | 7* | 79.0* | 0.471 | . | i | 66.0%* | i | i | i
CCCOC(=O)C(C)n1c(-c2ccccc2)nc2ccccc2c1=O (stereo not drawn) | -10.6* | i | -9.5 | i | -1.6 | 7* | 0.0 | 0.477 | . | i | 57.5%* | 51.0%* | i | 35.5%*
COc1ccc(-c2onc(C)c2-c2cnn(-c3ccccc3)c2)c(O)c1C | i | i | -9.9 | i | 0.22 | 6* | 44.0* | 0.404 | . | 115.3%* | 39.0%* | i | i | i
CCn1c(=O)n(CC)c2cc(N3CCCC3)c(NC(=O)c3cc(Br)ccc3OC)cc21 | -17.6* | i | -26.7 | . | 1.59 | 9* | 161.5* | 0.327* | . | 122.7%* | + | 72.0%* | i | i
O=C(Nc1ccc(Cl)c(Cl)c1)Nc1ccccc1NS(=O)(=O)c1cccs1 | -12.9* | i | -29.3 | i | -0.13 | 18* | 113.5* | 0.434 | i | 77.3%* | 43.0%* | 44.5%* | i | i
COc1ccc(C#Cc2ccc3c(=O)c4ccccc4n(C)c3c2)cc1 | i | i | -15.0 | i | 1.08 | i | . | . | . | . | . | i | i | i
FC(F)(F)Sc1ccc(NC(=S)NCc2ccccc2)cc1 | i | i | -10.1 | i | 1.84 | 7* | 77.5* | 0.508 | . | i | i | . | . | .
CCCCNc1cc(C)nc(NCc2ccccc2)n1 | i | i | -19.8 | i | -11.6* | 10* | 96.0* | 0.386 | + | i | 77.0%* | . | . | .
CC1CCN(Cc2c(C(=O)N/N=C/c3ccc(OC(C)C)cc3)nnn2-c2nonc2N)CC1 | i | i | -15.4 | i | 0.3 | i | . | . | . | . | . | i | i | i
